FN deposit inh: fibronectin deposition inhibition. inhibition, % at 12.6 µM. AID 743247. 350,000 compounds, 0.086% hits. AH1F fibroblasts, Alexa488-fibronectin deposition fluorescence, overnight;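 active means mean inhibition across replicates of 30% or more, regardless of how many single replicates reach that level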;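 further: positive control wells lacked labelled fibronectin entirely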
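material = AH1F fibroblast monolayer depositing Alexa488-labelled fibronectin into matrix | amount = 10000 AH1F cells/well | buffer or medium = DMEM plus 2% serum, read in PBS | incubation = 1 h cell adhesion before compound, then overnight fibronectin incubation | detection = fluorescence at 485 nm excitation, 525 nm emission | evaluation = percent inhibition as loss of matrix-bound fibronectin fluorescence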
XiGFP reactiv: reactivates the inactive X chromosome in mouse fibroblasts. XiGFP mouse fibroblasts, % GFP-positive cells imaging, 3 d; cells co-treated with 5-aza-dC sensitizer; scaled so ellipticine positive control = 100%. activation, % at 7.58 µM. 360,000 compounds, 0.055% hits;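 active means mean normalized replicate activation at least 10% and every replicate at or above 10%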;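 further: 0% = median of on-plate neutral control wells and 100% = ellipticine 6 µM median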
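material = 68-5-11 XiGFP fibroblast line | medium = DMEM plus 5-aza-dC sensitizer | schedule = 3 days compound exposure | benchmarks = positive control ellipticine, 6 µM final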
DENV2 CPE: DENV2-induced cell death inhibition; 350,000 compounds, 1.7% hits; CPE inhibition, % at 9.99 µM; DENV2-infected cells, cytopathic effect rescue, plate reader; in the data active means CPE inhibition above about 20%, passing the limit was not always enough; tested in BHK-21 cells;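 further: 0% = median of neutral control wells and 100% = median of positive control wells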
F508del corr: CFTR F508del correction in bronchial cells | CFBE cells, YFP halide quenching; stimulated with forskolin plus potentiator P3; % fluorescence drop versus neutral controls | activity (quench increase), % at 7.58 µM | 350,000 compounds, 0.36% hits;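 active means mean added fluorescence quench of at least 8% versus neutral control, with both replicates also reaching 8%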;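 further: cells transiently co-express mutant CFTR-F508del with the halide-sensitive YFP; corrector assay measuring rescue of mutant channel to the surface after 24 h compound exposure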
PGC1a acetyl inh: lowers PGC1a acetylation signal in U2OS cells; 350,000 compounds, 0.17% hits; AlphaScreen anti-acetyl-lysine; with virally co-expressed GCN5 acetyltransferase; inhibition, % at 15.6 µM;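 active means every replicate shows inhibition of at least 40%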;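 further: 0% = neutral control wells and 100% = positive control wells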
Cneo AK release: causes C. neoformans cell lysis. adenylate kinase release luminescence, 4 h; normalised: neutral wells 0, clomiphene wells 100. 360,000 compounds, 0.2% hits. lysis activity, % at 15 µM;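 active means mean lysis activity across replicates of at least 80%, whatever share of replicates individually reach that level; inactive means mean lysis activity below 80%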
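read-out = cell lysis signal | test system = log-phase Cryptococcus neoformans yeast cells | input = cells at 5 × 10^6 per mL | medium = fresh YPD growth medium | signal = luminescent adenylate kinase detection reagent | timing = 4 h at 37 °C static, read 1 h later | dosing = single dose | controls = Clomiphene as positive lysis control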
Active calls of the source: *; ? = inconclusive; . = no result given; ! = not confirmed by another sample. Compounds with a hit are over-represented: about 1.9% of the library has one in this group of screens.

SMILES	FN deposit inh	XiGFP reactiv	DENV2 CPE	F508del corr	PGC1a acetyl inh	Cneo AK release
CC12CCC3c4ccc(OCCCO)c([N+](=O)[O-])c4CCC3C1CCC2=O (configuration not stated)	16	0	43*	-3	.	.
CO[C@H]1CN(C)C(=O)c2cc(NC(=O)Nc3cccc(F)c3)ccc2OC[C@@H](C)N(C(=O)Nc2c(C)noc2C)C[C@@H]1C	7	0	1	0	0	-2
COC(=O)C[C@H]1C[C@H]2c3cc(NC(=O)c4ccc5c(c4)OCO5)ccc3O[C@H]2[C@H](CO)O1	4	0	-4	2	-3	-6
COc1ccc(S(=O)(=O)N[C@H]2CC[C@@H](CC(=O)NCc3ccccc3F)O[C@H]2CO)cc1	.	0	59*	1	-5	9
CS(=O)(=O)N1CCC2(CC1)OCCN2S(=O)(=O)c1ccccc1	-5	0	-2	0	.	1
COC1=CC(=O)c2nc(Cl)ccc2C1=O	10	?	-10	-5	.	.
C[C@H](CO)N1C[C@H](C)[C@H](CN(C)Cc2cccc(F)c2)Oc2ncc(C3=CCCCC3)cc2C1=O	-14	0	23*	0	0	.
C[C@H]1CCCCO[C@@H](CN(C)S(=O)(=O)c2cn(C)cn2)[C@@H](C)CN([C@@H](C)CO)C(=O)c2cc(NS(=O)(=O)c3ccc(Cl)cc3)ccc2O1	-1	0	47*	0	-14	2
C[C@H](CO)N1C[C@H](C)[C@@H](CN(C)Cc2ccc(C(F)(F)F)cc2)Oc2ccc(NC(=O)Cc3cn(C)c4ccccc34)cc2CC1=O	2	-1	12	-4	-13	3
C[C@@H]1CN([C@@H](C)CO)S(=O)(=O)c2ccc(C3=CCCC3)cc2O[C@H]1CN(C)Cc1ccncc1	3	-1	-1	0	-6	0
CC(C)CC1C(=O)N(Cc2cn(Cc3ccco3)nn2)CCS(=O)(=O)N1Cc1ccc(-c2cccc(CO)c2)cc1 (configuration not stated)	3	0	14	-6	-21	2
CCCC(NC(=O)Cc1c(C)c2cc3c(C)c(C)oc3c(C)c2oc1=O)C(=O)N[C@@H](Cc1ccccc1)C(=O)O (some centres not stated)	.	.	49*	1	6	9
Cc1cc(OCC(=O)NC(Cc2ccc(Cl)cc2)C(=O)O)c2c(C)cc(=O)oc2c1 (configuration not stated)	.	.	-2	0	10	0
N#Cc1c(N)n(C2OC(CO)C(O)C2O)c2ncnc(N)c12 (configuration not stated)	34*	0	6	-3	.	.
C=CCN=c1scc(-c2ccc(F)cc2)n1/N=C/c1ccccn1	0	1	.	4	.	.
C/C=C/c1ccc2c(c1)[C@@H]1[C@@H](CCN1S(=O)(=O)c1cccc(F)c1)[C@H](CO)N2	20	0	9	0	.	.
CC(C)Sc1nc2ncnc(N)c2[nH]1	1	0	4	3	9	114*
O=C(c1ccc2c(c1)OCO2)N1CC2(C1)[C@H](c1ccccc1)[C@H](CO)N2C(=O)C1CC1	-6	0	38*	-1	2	.
C[C@H]1CN([C@@H](C)CO)S(=O)(=O)c2ccc(C3=CCCC3)cc2O[C@H]1CN(C)C(=O)C1CC1	-7	0	.	-1	-6	.
C[C@H](CO)N1C[C@H](C)[C@H](CN(C)S(C)(=O)=O)Oc2cc(C#Cc3ccccc3)ccc2S1(=O)=O	.	-2	28*	2	6	1
CO[C@H]1CN(C)C(=O)c2ccc(NC(=O)c3cc(C)on3)cc2OC[C@H](C)N(C(=O)C2CC2)C[C@H]1C	12	1	-2	-1	.	-1
COc1ccc(S(=O)(=O)Nc2ccc3c(c2)C(=O)N([C@H](C)CO)C[C@H](C)[C@@H](CN(C)C(=O)Nc2ccccc2)OCCCC[C@@H](C)O3)cc1	-18	0	?	3	4	1
CCOc1ccc2[nH]c(C(=O)N/N=C/c3ccc(OC)cc3)cc2c1	.	0	-10	18*	.	0
CNC[C@@H]1OCCCC[C@@H](C)Oc2ccc(NC(=O)Nc3ccc(C(F)(F)F)cc3)cc2C(=O)N([C@@H](C)CO)C[C@H]1C	.	-1	?	1	-3	11
Cc1ccc(S(=O)(=O)Nc2cccc3c2O[C@H](CN(C)S(=O)(=O)c2cccs2)[C@@H](C)CN([C@@H](C)CO)C3=O)cc1	.	0	63*	1	-2	63
SMILES	FN deposit inh	XiGFP reactiv	DENV2 CPE	F508del corr	PGC1a acetyl inh	Cneo AK release
C[C@@H]1CN([C@@H](C)CO)C(=O)c2cc(NC(=O)CCC(F)(F)F)ccc2O[C@@H](C)CCCCO[C@H]1CN(C)Cc1ccc(C(F)(F)F)cc1	.	0	0	1	-1	-3
COc1ccc(CN(C)C[C@@H]2Oc3ccc(NS(C)(=O)=O)cc3C(=O)N([C@H](C)CO)C[C@H]2C)cc1	.	0	25*	-1	6	0
COCCCN=C1NN=C(c2cc(C)n(Cc3ccccc3Cl)c2C)CS1	2	0	0	9.1*	11	.
O=C(N[C@@H]1C=C[C@@H](CC(=O)N2CCc3ccccc3C2)O[C@H]1CO)C1CCC1	8	0	1	0	9	1
CCOc1ccc(NC(=O)c2ccccc2NC(=O)CNC2CCCC(C)C2C)cc1 (configuration not stated)	-11	0	0	11*	-2	-1
C[C@H](CO)N1C[C@H](C)[C@@H](CN(C)C(=O)C2CC2)OCc2cnnn2CCCC1=O	-5	0	49*!	0	-10	8
C[C@H](CO)N1C[C@H](C)[C@@H](CN(C)C)OCCCC[C@H](C)Oc2ccc(NC(=O)c3ccncc3)cc2C1=O	.	0	65*	-3	-9	-1
COC(=O)C1(CC2CC(c3ccncc3)=NO2)CCN(C(=O)OC(C)(C)C)CC1 (configuration not stated)	11	0	37*	-1	14	-1
COc1cccc(-c2ccc([C@H]3[C@@H](CO)N4C(=O)CN(C(=O)C5CCOCC5)C[C@@H]34)cc2)c1	.	0	33*	-3	-25	.
CCc1ccc(NC(=O)C(C)OC(=O)Cn2[nH]c(=O)c3ccccc3c2=O)cc1 (configuration not stated)	1	0	60*	1	4	-1
COc1ccc(NC(=O)Nc2ccc3c(c2)C(=O)N([C@@H](C)CO)C[C@@H](C)[C@H](CN(C)C(=O)Cc2ccccc2)OCCCC[C@H](C)O3)cc1	.	0	-14	1	5	115*
Cc1cc(NC(=O)CSCc2nc(-c3cccc(F)c3)oc2C)no1	-6	0	-2	1	-8	-2
CC(C)NC(=O)Nc1cccc2c1O[C@H](CN(C)C(=O)Nc1ccc(F)cc1)[C@@H](C)CN([C@@H](C)CO)C2=O	.	0	-10	1	7	-1
